This note sets out measurements from ChEMBL document CHEMBL3992503, “Developing piperlongumine-directed glutathione S-transferase inhibitors by an electrophilicity-based strategy” (Eur J Med Chem, 2017).

Active and inactive are the calls of the source. The calls are words filed in the database; no cut-off is given here.

Assay [1] can be described thus: Electrophilicity of the compound assessed as second-oder rate constant for reaction with cysteamine under pseudo-first-oder condition at 40 uM by spectrophotometric method. Summed up:
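Compound fixed at 40 (unit unclear) with cysteamine 0.67–9 mM in 100 mM Tris-HCl pH 7.4 containing 2 mM EDTA–ethanol (v/v 2/1), 25 °C, pseudo-first-order conditions. Decay of compound followed spectrophotometrically at its absorbance maximum; second-order constant k2 derived from these runs.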

Assay [2] is described as follows: Inhibition of equine liver GST assessed as decrease in conjugation of CDNB to GSH preincubated with GSH for 30 mins followed by CDNB addition measured for 3 mins. The arrangement: species or system Equus caballus. Summed up:
(§1)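 CDNB–GSH conjugation by equine liver GST in 100 mM potassium phosphate pH 6.5 with 1 mM GSH. Enzyme and inhibitor preincubated 30 min at 37 °C. Reaction started with 1 mM CDNB (final) and followed at 340 nm for 3 min at 25 °C. Single-point inhibition at 100 (unit unclear); IC50 from sigmoidal fit of inhibition versus concentration.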

The species named for a further assay is Equus caballus. The assay can be described thus: Inhibition of equine liver GST assessed as decrease in conjugation of CDNB to GSH at 100 uM preincubated with GSH for 30 mins followed by CDNB addition measured for 3 mins relative to control. The method, boiled down: as §1
In assay [3] the test system is A549. The assay can be described thus: Inhibition of GST in human A549 cells at 25 uM after 1.5 hrs by DNs-CV probe based fluorescence microscopic method.
The target of assay [4] is T1, Glutathione S-transferase Mu 1 (Homo sapiens) (UniProt P09488).
T1 sequence (whole entry): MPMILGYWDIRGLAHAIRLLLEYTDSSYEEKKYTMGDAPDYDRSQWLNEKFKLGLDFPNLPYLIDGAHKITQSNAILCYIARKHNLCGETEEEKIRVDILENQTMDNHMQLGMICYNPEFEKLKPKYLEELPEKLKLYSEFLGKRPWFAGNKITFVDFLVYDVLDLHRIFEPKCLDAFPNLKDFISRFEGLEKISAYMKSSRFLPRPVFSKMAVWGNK
The experiment in a line: Inhibition of GSTM1 in human A549 cells assessed as potentiation of cisplatin-induced cytotoxicity at 5 uM preincubated for 2 hrs followed by cisplatin addition measured after 48 hrs in presence of DTT by MTT assay. The class given is cell-based. The method, boiled down: (§2)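 A549 cells seeded at 3 × 10⁴ cells/mL and cultured 24 h. For line 6, DTT pretreatment (250, unit unclear) for 1 h. Compound added for 2 h, then cisplatin at 2.5, 5, 10 and 20 (unit unclear) for 48 h. MTT for 4 h at 37 °C in the dark, DMSO solubilisation, OD read at 570 nm.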

Assay [5] concerns the target T1, Glutathione S-transferase Mu 1 (Homo sapiens). The assay can be described thus: Inhibition of GSTM1 in human A549 cells assessed as potentiation of cisplatin-induced cytotoxicity at 5 uM preincubated for 2 hrs followed by cisplatin addition measured after 48 hrs by MTT assay. The format is cell-based. Summed up:
as §2
On the technique in general: Tetrazolium dyes change colour on reduction, which living cells bring about.

The target is the same in assay [6]. The experiment in a line: Inhibition of GSTM1 in human A549 cells assessed as potentiation of cisplatin-induced cytotoxicity by measuring combination index at 5 uM preincubated for 2 hrs followed by cisplatin addition measured after 48 hrs by MTT assay. The format is cell-based.
Assay [7] can be described thus: Competitive inhibition of equine liver GST using varying levels of substrate GSH and fixed CDNB concentration preincubated with GSH for 30 mins followed by CDNB addition measured for 3 mins by Lineweaver-Burk plot analysis. The arrangement: species or system Equus caballus. Summed up:
(§3)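 Equine liver GST in 100 mM potassium phosphate pH 6.5 with inhibitor at 0, 12.5, 25 or 50 (unit unclear). Varied substrate at 0.1–1 mM, other substrate fixed at 1 mM: GSH varied for line 1, CDNB for line 10. Preincubated 30 min at 37 °C, started with CDNB, A340 read for 3 min at 25 °C. Mean of triplicates on Lineweaver-Burk plots; Ki from intercept (CDNB) or slope (GSH) replots.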

A short description of assay [8]: Noncompetitive inhibition of equine liver GST using fixed GSH substrate concentration and varying levels of CDNB preincubated with GSH for 30 mins followed by CDNB addition measured for 3 mins by Lineweaver-Burk plot analysis. Set-up: species or system Equus caballus. Summed up: as §3
Assay [9] has as its system A549. The experiment in a line: Inhibition of GST in human A549 cells at 25 uM after 1.5 hrs in presence of DTT by DNs-CV probe based fluorescence microscopic method.

With `O=C(/C=C/c1cccc(C(F)(F)F)c1)N1CCC=C(Cl)C1=O`, the K in assay [1] worked out at 2.53 M⁻¹ s⁻¹. For the same compound, in assay [2], the IC50 was 10.5 µM. For the same compound, the inhibition in the assay filed under Equus caballus is 71%.
Take `COc1cc(CCC(=O)N2CCCCC2=O)cc(OC)c1OC` [TETRAHYDROPIPLARTINE]: in assay [2], the IC50 was more than 100 µM. In addition, the inhibition in the assay filed under Equus caballus was found to be 0%.
In the case of `O=C1C=CCCN1C(=O)/C=C/c1ccccc1C(F)(F)F`, the K in assay [1] turned out to be 0.39 M⁻¹ s⁻¹. In addition, the IC50 in assay [2] is more than 100 µM. The inhibition in the assay listed under Equus caballus turned out to be 31.5%.
In the same order, the values of `O=C1C=CCCN1C(=O)/C=C/c1cccc(C(F)(F)F)c1` are 1.13 M⁻¹ s⁻¹, 50.1 µM and 53%.
Take `C/C=C/C(=O)N1CCC=CC1=O`: the K in assay [1] stood at 1.21 M⁻¹ s⁻¹. Besides, in assay [2], the IC50 is more than 100 µM. The inhibition in the assay listed under Equus caballus amounted to 8.2%.
The like results for `COc1cc(/C=C/C(=O)N2CCC=C(Cl)C2=O)cc(OC)c1OC` were, in that order, 0.99 M⁻¹ s⁻¹, more than 100 µM and 30.8%.
Regarding `O=C(/C=C/c1ccccc1C(F)(F)F)N1CCC=C(Cl)C1=O`, the K in [1] was determined as 0.67 M⁻¹ s⁻¹. Also, the concentration for half-maximal inhibition (IC50) in assay [2] was more than 100 µM. The inhibition in the assay filed under Equus caballus stood at 40.3%.
As to `COc1cc(/C=C/C(=O)C2CCC=CC2=O)cc(OC)c1OC` (stereo not drawn), the K in assay [1] worked out at 1.15 M⁻¹ s⁻¹. For the same compound, in assay [2], the IC50 is more than 100 µM. Besides, the inhibition in the assay filed under Equus caballus was 50.5%.
The like results for `COc1cc(/C=C/C(=O)N2CCCCC2=O)cc(OC)c1OC` were, in that order, 0.35 M⁻¹ s⁻¹, more than 100 µM and 15.4%.
Turning to `O=C1C=CCCN1C(=O)/C=C/c1ccc(C(F)(F)F)cc1`, the K in assay [1] turned out to be 1.35 M⁻¹ s⁻¹. The IC50 in [2] is 41.6 µM. The inhibition in the assay listed under Equus caballus came out at 55.5%.
`COc1cc(/C=C/C(=O)N2CCC=CC2=O)cc(OC)c1OC` [PIPLARTINE]: the K in assay [1] is 0.46 M⁻¹ s⁻¹. Besides, the inhibition result in the assay with A549 [3] is “inactive”. Further, the IC50 in assay [2] is more than 100 µM. Moreover, the inhibition in the assay filed under Equus caballus came out at 30.7%.
For the compound `O=C(/C=C/c1ccc(C(F)(F)F)cc1)N1CCC=C(Cl)C1=O`, in assay [1], the K is 2.64 M⁻¹ s⁻¹. For the same compound, the inhibition result (in assay [4]; in the assay on A549 [9]) was “inactive” each time. The inhibition result (in the assay on A549 [3]; in assay [5]) was “Active” in each case. Further, the IC50 in [2] stood at 5.6 µM. Besides, in assay [6], the CI is less than 1. Besides, the inhibition in the assay listed under Equus caballus is 74.7%. In addition, the Ki in assay [7] came to 7.8 µM; in assay [8], 24.7 µM.

Usually IC50 stands for the point on the concentration scale where inhibition reaches its midpoint. For orientation: inhibition means the change of the read-out against control, counted positive when it falls. As a reminder, the Ki is the equilibrium dissociation constant of an inhibitor or competing ligand from its target. Low readings indicate a stronger hold on the target, high ones a looser hold on the target.
